pEC50: −log10 of the molar value.
Columns and labels:
Huh-7.5 = test: (§1) Cytotoxicity against human Huh7.5 cells assessed as inhibition of cell growth measured after 96 hrs by MTT assay; format: toxicity, cell-based; conditions: huh-7.5, 96 h
Outline: (§2)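 Huh7.5 cells in DMEM with 10% heat-inactivated FBS, seeded at 3.0 × 10⁴ cells/cm²; after 24 h, fresh medium with compound added (DMSO stocks, eight 1:5 serial dilutions).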

[1] = molecular target: DNA dC->dU-editing enzyme APOBEC-3G (Homo sapiens) (UniProt Q9HC16); test: Inhibition of Vif-mediated human A3G degradation in HEK-293T cells cotransfected with hA3G and Vif at 20 uM by western blot analysis relative to control; format: cell-based
Outline: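 293T cells cotransfected with hA3G and Vif expression vectors, then treated with compounds at 20 μM; MG132 proteasome inhibitor as positive control, DMSO-treated cells as comparator for hA3G degradation.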

[2] = Selectivity index, ratio of CC50 for cytotoxicity against human Huh7.5 cells to EC50 for antiviral activity against Hepatitis C virus infected in human Huh7.5 cells; format: toxicity, cell-based; conditions: read-out: Ratio CC50/EC50
Hepatitis C virus = test: Antiviral activity against Hepatitis C virus infected in human Huh7.5 cells assessed as inhibition of viral replication incubated for 72 hrs by qRT-PCR analysis; format: functional, organism-based, Hepacivirus hominis; conditions: Huh7.5, 72 h
[3] = Acute toxicity in ip dosed Kunming mouse assessed as lethal dose measured after 7 days; format: organism-based; conditions: in vivo, 168 h, time 7 day
Outline: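 Single intraperitoneal dose at 50, 100, 150 or 200 mg/kg, n = 6 per group. Animals watched closely for 7 days. Median lethal dose (LD₅₀) estimated from deaths across the dose groups.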

[4] = as §1; format: toxicity, cell-based, Huh-7.5; conditions: Huh7.5 cells; outline: as §2
[5] = Aqueous Solubility of compound at pH 7 measured after 10 mins by HPLC-UV analysis; format: physicochemical; conditions: buffer

Chain of DNA dC->dU-editing enzyme APOBEC-3G (Homo sapiens) (Q9HC16 whole entry): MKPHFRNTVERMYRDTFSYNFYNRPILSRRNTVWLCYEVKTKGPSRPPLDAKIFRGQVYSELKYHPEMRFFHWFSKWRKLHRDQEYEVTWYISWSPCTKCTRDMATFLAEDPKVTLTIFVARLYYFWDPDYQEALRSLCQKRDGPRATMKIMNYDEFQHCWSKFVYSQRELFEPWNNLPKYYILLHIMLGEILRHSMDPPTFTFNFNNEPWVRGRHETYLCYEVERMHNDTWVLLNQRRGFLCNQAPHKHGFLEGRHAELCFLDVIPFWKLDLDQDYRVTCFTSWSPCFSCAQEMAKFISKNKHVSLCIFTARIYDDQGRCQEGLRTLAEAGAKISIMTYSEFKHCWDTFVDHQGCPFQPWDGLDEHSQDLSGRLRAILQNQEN

| Compound | CC50 (Huh-7.5) [µM] | inhibition [1] [%] | selectivity ratio [2] | pEC50 (Hepatitis C virus) | LD50 [3] [mg/kg] | CC50 at 96 h [4] [µM] | solubility at 10 min [5] [µg/mL] |
| --- | --- | --- | --- | --- | --- | --- | --- |
| CCC(=O)Nc1cc(C(=O)Nc2ccc(-c3cc4ccccc4[nH]3)cc2)ccc1OC | 65.6 | > 50 | 9 | 5.13 |  |  |  |
| CCC(=O)Nc1cc(C(=O)Nc2ccc(N(C)C)cc2)ccc1OC(C)C | 80.6 |  | 13 | 5.22 |  |  |  |
| COc1ccc(NC(=O)c2ccc(OCCCCl)c([N+](=O)[O-])c2)cc1 | 39.7 | < 25 | 17 | 5.62 |  |  |  |
| O=C(Nc1ccc(CN2CC(C(=O)O)C2)c(C(F)(F)F)c1)c1ccc(OCCCCl)c([N+](=O)[O-])c1 | > 200 |  | > 42 | 5.33 |  |  |  |
| CN1CCN(Cc2ccc(NC(=O)c3ccc(OCCCCl)c(S(N)(=O)=O)c3)cc2C(F)(F)F)CC1 | 5.47 |  | 6.2 | 5.94 |  |  |  |
| COc1ccc(C(=O)Nc2ccc(N(C)C)cc2)cc1[N+](=O)[O-] | 88.2 | > 50 | 22 | 5.39 |  |  |  |
| CN(C)C1CCN(Cc2ccc(NC(=O)c3ccc(OCCCCl)c([N+](=O)[O-])c3)cc2C(F)(F)F)C1 (configuration not stated) | 5.8 |  | 113 | 7.29 |  |  |  |
| O=C(Nc1ccc(CN2CCOCC2)c(C(F)(F)F)c1)c1ccc(OCCCCl)c([N+](=O)[O-])c1 | 6.1 |  | 19.3 | 6.50 |  |  |  |
| CN1CCN(Cc2ccc(NC(=O)c3ccc(OCCCCl)c(C(F)(F)F)c3)cc2C(F)(F)F)CC1 | 13.4 |  | 99.6 | 6.89 |  |  |  |
| CC(C)Oc1ccc(C(=O)Nc2ccc(CN3CCN(C)CC3)c(C(F)(F)F)c2)cc1NC(=O)C(C)Br (configuration not stated) | 8.7 |  | 27 | 6.49 |  |  |  |
| CN(C)C1CN(Cc2ccc(NC(=O)c3ccc(OCCCCl)c([N+](=O)[O-])c3)cc2C(F)(F)F)C1 | 7.8 |  | 371 | 7.68 |  |  |  |
| CN(C)C1CCN(Cc2ccc(NC(=O)c3ccc(OCCCCl)c([N+](=O)[O-])c3)cc2C(F)(F)F)CC1 | 5.5 |  | 14 | 6.42 |  |  |  |
| CCC(=O)Nc1cc(C(=O)Nc2ccc(OC)cc2)ccc1OCCCCl | 158 |  | 21 | 5.13 |  |  |  |
| COc1ccc(NC(=O)c2ccc(OCCCN(C)C)c([N+](=O)[O-])c2)cc1 | 126 | < 25 | 14 | 5.05 |  |  |  |
| CCC[C@H](NC(=O)[C@@H]1[C@H]2CCC[C@H]2CN1C(=O)[C@@H](NC(=O)[C@@H](NC(=O)c1cnccn1)C1CCCCC1)C(C)(C)C)C(=O)C(=O)NC1CC1 | 23.7 |  |  |  |  |  |  |
| CCC(=O)Nc1cc(C(=O)Nc2ccc(CN3CCN(C)CC3)c(C(F)(F)F)c2)ccc1OCCCCl | 7.87 |  | 36.3 | 6.66 |  |  |  |
| CC(C)Oc1ccc(C(=O)Nc2ccc(N(C)C)cc2)cc1N | 72.1 |  | 10 | 5.13 |  |  |  |
| CCC(=O)Nc1cc(C(=O)Nc2ccc(OC)cc2)ccc1OCCCN1CCN(C)CC1 | 126 | > 50 | 9.4 | 4.87 |  |  |  |
| COc1ccc(NC(=O)c2ccc(OC(C)C)c([N+](=O)[O-])c2)cc1 | 23.4 | < 25 | 8 | 5.54 |  |  |  |
| CCCOc1ccc(C(=O)Nc2ccc(OC)cc2)cc1[N+](=O)[O-] |  | < 25 |  |  |  |  |  |
| CCC(=O)Nc1cc(C(=O)Nc2ccc(OC)cc2)ccc1OCCCN(C)C | 154 | > 50 |  | < 4.65 |  |  |  |
| CN1CCN(Cc2ccc(NC(=O)c3ccc(OCCCCCl)c([N+](=O)[O-])c3)cc2C(F)(F)F)CC1 | 3.74 |  | 37 | 7.00 |  |  |  |
| CN1CCN(Cc2ccc(NC(=O)c3ccc(OCCCCCCl)c([N+](=O)[O-])c3)cc2C(F)(F)F)CC1 | 2.14 |  | 36 | 7.22 |  |  |  |
| CN1CCN(Cc2ccc(NC(=O)c3ccc(OCCCl)c([N+](=O)[O-])c3)cc2C(F)(F)F)CC1 | 9.04 |  | 204 | 7.36 |  |  |  |
| CN1CCN(Cc2ccc(NC(=O)c3ccc(OCCCCl)c([N+](=O)[O-])c3)cc2C#N)CC1 | 15.5 |  | 23 | 6.19 |  |  |  |
| CCC(=O)Nc1cc(C(=O)Nc2ccc(OC)cc2)ccc1OC(C)C | 113 | < 25 | 103 | 5.96 |  |  |  |
| COc1ccc(NC(=O)c2ccc(OCCCN(C)C)c(N)c2)cc1 |  | < 25 |  |  |  |  |  |
| CCC(=O)Nc1cc(C(=O)Nc2ccc(CN3CCN(C)CC3)cc2)ccc1OC | > 200 | 25 |  | < 4.65 |  |  |  |

| Compound | CC50 (Huh-7.5) [µM] | inhibition [1] [%] | selectivity ratio [2] | pEC50 (Hepatitis C virus) | LD50 [3] [mg/kg] | CC50 at 96 h [4] [µM] | solubility at 10 min [5] [µg/mL] |
| --- | --- | --- | --- | --- | --- | --- | --- |
| COc1ccc(NC(=O)c2ccc(OCCCN3CCN(C)CC3)c([N+](=O)[O-])c2)cc1 |  | < 25 |  |  |  |  |  |
| CCC(=O)Nc1cc(C(=O)Nc2ccc(CN3CCN(C)CC3)c(C(F)(F)F)c2)ccc1OC | 35.3 | > 50 | 24 | 5.83 |  |  |  |
| CN1CCN(Cc2ccc(NC(=O)c3ccc(OCCCCl)c(N)c3)cc2C(F)(F)F)CC1 | 12.9 |  | 10.9 | 5.93 |  |  |  |
| CCC(=O)Nc1cc(C(=O)Nc2ccc(N(C)C)cc2)ccc1OC | 171 | < 25 | 66 | 5.59 |  |  |  |
| CC(C)Oc1ccc(C(=O)Nc2ccc(CN3CCN(C)CC3)c(C(F)(F)F)c2)cc1N | 21.6 |  | 16 | 5.88 |  |  |  |
| CCC(=O)Nc1cc(C(=O)Nc2ccc(OC)cc2)ccc1OC | 109 | > 50 | 84 | 5.89 |  |  |  |
| COc1ccc(NC(=O)c2ccc(OCCCN3CCN(C)CC3)c(N)c2)cc1 |  | < 25 |  |  |  |  |  |
| COc1ccc(C(=O)Nc2cc(OC)c(OC)c(OC)c2)cc1NC(=O)C(C)Br (configuration not stated) | 15 |  | 7 | 5.68 |  |  |  |
| CCC(=O)Nc1cc(C(=O)Nc2ccc(CN3CCN(C)CC3)c(C(F)(F)F)c2)ccc1OC(C)C | 15.3 |  | 51 | 6.52 |  |  |  |
| CN1CCN(Cc2ccc(NC(=O)c3ccc(OCCCCl)c([N+](=O)[O-])c3)cc2C(F)(F)F)CC1 | 6.8 |  | 154 | 7.36 | < 100 |  |  |
| CC(C)Oc1ccc(C(=O)Nc2ccc(N(C)C)cc2)cc1NC(=O)C(C)Br (configuration not stated) | 7.9 |  | 2 | 5.36 |  |  |  |
| CC1CN(Cc2ccc(NC(=O)c3ccc(OCCCCl)c([N+](=O)[O-])c3)cc2C(F)(F)F)CC(C)O1 (configuration not stated) | 2.3 |  | 13.3 | 6.76 |  |  |  |
| CN1CCN(Cc2ccc(NC(=O)c3ccc(OCCCCl)c([N+](=O)[O-])c3)cn2)CC1 |  |  | 151 | 7.08 |  | 12.6 |  |
| CCC(=O)Nc1cc(C(=O)Nc2ccc(OC)cc2)ccc1OCCCN1CCOCC1 | 49.2 |  |  | < 4.65 |  |  |  |
| CN1CCN(Cc2ccc(NC(=O)c3ccc(OCCCCl)c(Cl)c3)cc2C(F)(F)F)CC1 | 4.1 |  | 7 | 6.24 |  |  |  |
| CCC(=O)Nc1cc(C(=O)Nn2c(C)nnc2S)ccc1OC | > 200 | > 50 | > 14 | 4.84 |  |  |  |
| CC(C)Oc1ccc(C(=O)Nc2ccc(CN3CCN(C)CC3)c(C(F)(F)F)c2)cc1[N+](=O)[O-] | 3.5 | < 25 | 39 | 7.02 |  |  |  |
| COc1ccc2c(O[C@@H]3C[C@H]4C(=O)N[C@]5(C(=O)NS(=O)(=O)C6CC6)CC5/C=C\CCCCN(C)C(=O)[C@@H]4C3)cc(-c3nc(C(C)C)cs3)nc2c1C (single isomer, unassigned) | 38 |  | 4760 | 8.10 |  |  |  |
| CN(C)C1CN(Cc2ccc(NC(=O)c3ccc(OCCCl)c([N+](=O)[O-])c3)cc2C(F)(F)F)C1.Cl |  |  |  |  |  |  | 7800 |
| CCC(=O)Nc1cc(C(=O)Nc2ccc(N3CCN(C)CC3)cc2)ccc1OC | > 200 |  |  | < 4.65 |  |  |  |
| CCCOc1ccc(C(=O)Nc2ccc(OC)cc2)cc1NC(=O)CC | 106 | 25 | 68 | 5.81 |  |  |  |
| COc1ccc(NC(=O)c2ccc3c(c2)NCCO3)cc1 | 153 | < 25 |  | < 4.65 |  |  |  |
| CC1CCN(c2ccc(NC(=O)c3ccc(OCCCCl)c([N+](=O)[O-])c3)cn2)CC1 | 9.2 |  | 14.4 | 6.19 |  |  |  |
| CCOc1ccc(C(=O)Nc2ccc(OC)cc2)cc1NC(=O)CC | 73.2 | 25 | 48 | 5.83 |  |  |  |
| CC(C)Oc1ccc(C(=O)Nc2ccc(N(C)C)cc2)cc1[N+](=O)[O-] | 50 |  | 16 | 5.51 |  |  |  |
| CN1CCN(Cc2ccc(NC(=O)c3ccc(OCCCCl)c(F)c3)cc2C(F)(F)F)CC1 | 8.8 |  | 18.9 | 6.31 |  |  |  |
| COc1ccc(NC(=O)c2ccc3c(c2)NC(=O)CO3)cc1 | 77.3 | 25 | 10 | 5.13 |  |  |  |

Source: ChEMBL document CHEMBL5046236, “Synthesis and structure-activity relationship study of new biaryl amide derivatives and their inhibitory effects against hepatitis C virus” (Eur J Med Chem, 2022)
